# Test results reported in PMC9055277 (RSC Advances, 2020).
# What was measured:
# [1] = system: Salmonella typhimurium TA100; test: Salmonella/microsome test; type: cell-based
# fish sperm DNA (FS-DNA) = test: UV-Vis absorption titration of ligands with FS-DNA; type: binding; conditions: on addition of FS-DNA; band 335 nm (1S3), 345 nm (2S3)
# Procedure, shortened: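 FS-DNA stock was in Tris–HCl pH 7.4 (A260/A280 > 1.8). Test compound (10 μM, diluted from water stock in Tris–HCl) was titrated with FS-DNA (0–20 μM). Tubes were shaken and incubated 15 min, then scanned 200–800 nm in triplicate. The spectrum of DNA alone was subtracted. Kb came from the Benesi–Hildebrand plot of [DNA]/(εa − εf) vs [DNA] as slope/intercept.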
# FS-DNA bound to EtBr = test: Fluorescence quenching of EtBr–FS-DNA system; type: binding, fish; conditions: EtBr–FS-DNA (DNA : EtBr 10 : 1), ligand 0–70 μM, Stern–Volmer equation
# Procedure, shortened: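 FS-DNA stock in Tris–HCl pH 7.4, kept at 4 °C for up to 72 h, with purity checked by A260/A280 > 1.8. EtBr stock (3.0 × 10⁻³ mol L⁻¹, ethanol) was made fresh. DNA and EtBr were premixed 15 min at 25 °C. Ligand was diluted from water stock in Tris–HCl, added, and incubated 15 min. Slits were 5/10 nm. KSV is the slope of I₀/I vs [Q].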
# [2] = system: Salmonella typhimurium TA98; test: Salmonella/microsome test; type: cell-based
# [3] = −S9, control set of the 2S3 experiment (concentration cell empty)
# [4] = TA98, absence of metabolic activation system (−S9)
# [5] = TA98, presence of metabolic activation system (+S9), 2S3: at 0.40, 0.20 and 0.10 mg per plate
# [6] = TA100, absence of metabolic activation system (−S9)
# [7] = TA100, presence of metabolic activation system (+S9)
revertant colonies TA98 +S9 ([2]; 0.02 mg per plate),revertant colonies TA98 −S9 ([2]; 0.02 mg per plate),revertant colonies TA98 +S9 ([2]; 0.05 mg per plate),revertant colonies TA98 −S9 ([2]; 0.05 mg per plate),revertant colonies TA98 +S9 ([2]; 0.10 mg per plate),revertant colonies TA98 −S9 ([2]; 0.10 mg per plate),revertant colonies TA98 +S9 ([2]; 0.20 mg per plate),revertant colonies TA98 −S9 ([2]; 0.20 mg per plate),revertant colonies TA98 +S9 ([2]; 0.40 mg per plate),revertant colonies TA98 −S9 ([2]; 0.40 mg per plate),revertant colonies TA100 +S9 ([1]; 0.02 mg per plate),revertant colonies TA100 −S9 ([1]; 0.02 mg per plate),revertant colonies TA100 +S9 ([1]; 0.05 mg per plate),revertant colonies TA100 −S9 ([1]; 0.05 mg per plate),revertant colonies TA100 +S9 ([1]; 0.10 mg per plate),revertant colonies TA100 −S9 ([1]; 0.10 mg per plate),SMILES,Hypochromism (fish sperm DNA (FS-DNA)),quenching constant KSV (FS-DNA bound to EtBr),"effect on number of revertant colonies (mutagenicity), in words [2, 4]","effect on number of revertant colonies (mutagenicity), in words [2, 5]",other results
,,,,,,,,,,,,,,,,"[N-]=[N+]=[N-].[Na+] [SA, sodium azide, reference compound]",,,,,"revertant colonies TA100 −S9, positive control ([1]; 1 μg mL^−1, −S9, control set of the 1S3 experiment): 1497.2 ± 230.28; revertant colonies TA100 −S9, positive control [1, 3]: 1506.40 ± 114.82"
15.60 ± 2.52 b3,17.00 ± 1.00 b3,18.40 ± 1.74 b3,17.40 ± 1.12 b3,25.40 ± 1.83 a2b3,20.00 ± 2.25 b3,22.00 ± 1.37 a2b3,16.60 ± 1.80 b3,24.60 ± 2.11 a2b3,19.20 ± 2.08 b3,187.40 ± 18.93 a1b3,182.40 ± 9.15 a2b3,190.80 ± 11.16 a2b3,195.40 ± 6.96 a3b3,196.60 ± 15.75 a2b3,185.60 ± 7.20 a2b3,"NC(=O)COc1ccc(-c2cc(=O)c3c(OCC(N)=O)cc(OCC(N)=O)cc3o2)cc1 [2S3, 2,2′-((2-(4-(2-Amino-2-oxoethoxy)phenyl)-4-oxo-4H-chromene-5,7-diyl)bis(oxy))diacetamide]",20.91%,19600 M⁻¹,did not cause an increase,statistically significant increase,"revertant colonies TA100 +S9 ([1]; 0.20 mg per plate): 183.60 ± 9.35 a2b3; revertant colonies TA100 −S9 ([1]; 0.20 mg per plate): 200.00 ± 8.44 a2b3; revertant colonies TA100 +S9 ([1]; 0.40 mg per plate): 210.40 ± 2.31 a3b3; revertant colonies TA100 −S9 ([1]; 0.40 mg per plate): 171.40 ± 8.55 a1b3; effect on number of revertant colonies (mutagenicity), in words [1, 6]: significantly increased; effect on number of revertant colonies (mutagenicity), in words [1, 7]: significantly increased"
9.00 ± 0.44 a3b3,12.00 ± 1.41 a1b3,7.80 ± 1.11 a2b3,14.40 ± 2.20 b3,14.00 ± 2.60 b3,12.20 ± 0.66 a2b3,11.20 ± 2.97 b3,13.20 ± 1.01 a1b3,7.20 ± 1.68 a1b3,11.60 ± 1.63 a1b3,47.00 ± 7.16 a3b3,112.40 ± 3.28 a3b3,48.80 ± 12.85 a2b3,94.00 ± 8.43 a3b3,62.00 ± 4.95 a3b3,85.00 ± 7.17 a3b3,"NC(=O)COc1cc(OCC(N)=O)c2c(=O)c(OCC(N)=O)c(-c3ccc(OCC(N)=O)c(OCC(N)=O)c3)oc2c1 [1S3, 2,2′,2′′-((2-(3,4-bis(2-amino-2-oxoethoxy)phenyl)-4-oxo-4H-chromene-3,5,7-triyl)tris(oxy))triacetamide]",22.54%,18300 M⁻¹,did not cause any detectable increase,did not cause any detectable increase,"revertant colonies TA100 +S9 ([1]; 0.20 mg per plate): 47.00 ± 6.73 a3b3; revertant colonies TA100 −S9 ([1]; 0.20 mg per plate): 80.20 ± 10.65 a2b3; revertant colonies TA100 +S9 ([1]; 0.40 mg per plate): 82.20 ± 5.37 a3b3; revertant colonies TA100 −S9 ([1]; 0.40 mg per plate): 88.80 ± 14.07 a2b3; effect on number of revertant colonies (mutagenicity), in words [1, 6]: did not cause any detectable increase; effect on number of revertant colonies (mutagenicity), in words [1, 7]: did not cause any detectable increase"
,,,,,,,,,,,,,,,,"Nc1ccc([N+](=O)[O-])cc1N [NPD, 4-nitro-o-phenylenediamine, reference compound]",,,,,"revertant colonies TA98 −S9, positive control ([2]; 200 μg mL^−1, −S9, control set of the 1S3 experiment): 4260 ± 291.75; revertant colonies TA98 −S9, positive control [2, 3]: 3808.40 ± 221.78"
